hIAP block = blocks human intestinal alkaline phosphatase. purified IAP, CDP-Star luminescence, 30 min. inhibition, % at 10 µM. 0.12% of 330,000 active. P09923;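 active means inhibition reaching a set limit with compound at 10 µM in the primary screen, cut at about 35% in these data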;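 further: plate controls were DMSO wells with enzyme for no effect and no-enzyme buffer wells for full effect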
Target sequence (P09923 whole entry, looked up): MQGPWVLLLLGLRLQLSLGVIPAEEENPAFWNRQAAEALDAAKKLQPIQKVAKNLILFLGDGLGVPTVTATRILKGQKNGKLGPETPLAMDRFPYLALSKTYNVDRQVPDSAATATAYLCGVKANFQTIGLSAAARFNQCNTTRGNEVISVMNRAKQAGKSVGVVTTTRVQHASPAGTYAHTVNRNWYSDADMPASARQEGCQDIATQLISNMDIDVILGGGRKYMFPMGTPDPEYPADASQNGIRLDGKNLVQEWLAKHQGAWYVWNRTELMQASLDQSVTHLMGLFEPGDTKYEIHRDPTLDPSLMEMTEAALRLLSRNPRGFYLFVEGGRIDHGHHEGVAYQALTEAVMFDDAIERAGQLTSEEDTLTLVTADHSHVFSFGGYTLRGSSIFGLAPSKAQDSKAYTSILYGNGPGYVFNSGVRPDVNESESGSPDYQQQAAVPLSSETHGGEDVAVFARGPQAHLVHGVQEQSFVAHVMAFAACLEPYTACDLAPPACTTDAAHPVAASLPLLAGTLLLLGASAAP
bIAP inh = intestinal alkaline phosphatase (bovine) inhibition. purified bovine IAP, CDP-star luminescence, 30 min. inhibition, % at 20 µM. 190,000 tested, under 10 active;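 active means over 50% inhibition of intestinal alkaline phosphatase at 20 µM in the single-dose screen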
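System: purified bovine intestinal alkaline phosphatase (IAP) enzyme; Input: IAP diluted 1/65,000,000 in the well; Measured by: CDP-star luminescence signal; Compound dosing: 20 µM single dose; Incubation: 30 min reaction at room temperature.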
mIAP activ = mouse IAP activation; muIAP, CDP-Star luminescence, 30 min; stronger effect = higher value; 1 = vehicle-only enzyme signal, 0 = enzyme-free wells; activation factor at 10 µM; 0.24% of 330,000 active; AID 2805;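 active means activation factor of at least 2 at 20 µM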
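Assay system: mouse IAP enzyme; reagent: chemiluminescent substrate CDP-Star; dosing: test compounds delivered from DMSO solution; schedule: 30 min at room temperature; measured by: luminescence from enzymatic CDP-Star hydrolysis; controls: DMSO-only wells and no-enzyme negative control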
hIAP act = increases human intestinal alkaline phosphatase activity | purified human IAP, CDP-Star luminescence, 30 min; stronger effect = higher value; 1 = vehicle-only enzyme, 0 = enzyme-free background | activation factor at 10 µM | 0.16% of 330,000 active;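 active means activation factor of the enzyme at least 2-fold when tested at 20 µM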
bIAP act = intestinal alkaline phosphatase (bovine) activation. AID 1016. purified bovine IAP, CDP-star luminescence, 30 min; stronger effect = higher value; fold of DMSO-control signal, blank-subtracted. 0.17% of 200,000 active. activation factor at 20 µM;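 active means activation factor of 2 or more at 20 µM, a signal rise over negative controls twice the positive control's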
mIAP inh = blocks mouse intestinal alkaline phosphatase; purified mouse IAP, CDP-Star luminescence, 30 min; inhibition, % at 10 µM; 0.2% of 330,000 active; AID 2806;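 active means inhibition of at least 40% at 10 µM in the primary screen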;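 further: plate controls were DMSO with enzyme for no effect and no enzyme wells for full effect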
hIAP act conf = human IAP activation confirmation; shares compounds with hIAP act; purified IAP, CDP-Star luminescence, 30 min; stronger effect = lower value; activation (%Activity, negative = activation), % at 8.3 µM; 10% of 880 active; AID 434926;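 active means at least twofold enzyme activation in any of six single-dose repeats, which the averaged readout prints as negative percent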
* hit, by the source's call; nt = no result shown. Shown are actives, neighbours in structure and some others; about 0.72% of the full set was active somewhere.

SMILES	hIAP block	bIAP inh	mIAP activ	hIAP act	bIAP act	mIAP inh	hIAP act conf
Cc1ccc(C(=O)NNC(=O)c2n[nH]c(=O)c3ccccc23)cc1C	-117.7	nt	0.841	2.18*	nt	15.9	-41.3
O=C(CSc1ncn[nH]1)N1c2ccccc2Sc2ccccc21	-14.0	nt	0.997	1.14	nt	0.3	nt
O=S(=O)(Nc1ccc2c(c1)OCCO2)c1ccc(Br)s1	-106.5	12.1	0.938	2.06*	0.9	6.2	3.8
Cc1cccc(NC(=O)CSc2nc3ccccc3c(=O)n2CC2CCCO2)c1 (centres undefined)	-1.9	nt	1.22	1.02	nt	-21.5	nt
CC(=O)C1=C(C)Nc2ncnn2C1c1cccc(Br)c1 (centres undefined)	2.1	nt	1	0.979	nt	-0.5	nt
O=C(c1ccc2nc(-c3ccco3)c(-c3ccco3)nc2c1)N1CCN(c2ccccc2)CC1	-4.7	1.1	0.836	1.05	1	16.4	nt
CN(C)c1ccc(S(=O)(=O)N2CCCCC2)cc1NC(=O)CCNC(=O)c1ccc(Cl)cc1	18.3	nt	0.998	0.817	nt	0.2	nt
CCC(C)(C)C1CCc2[nH]nc(C(=O)N/N=C(\C)c3ccco3)c2C1 (centres undefined)	-109.7	nt	0.98	2.1*	nt	2.0	62.7
O=C(NC1CCCC1)c1ccc2c(c1)N(Cc1ccc(F)cc1)CCS2	38.6*	nt	1.14	0.614	nt	-14.0	-67.1
CC1O[C@@H](O[C@H](C)CC[C@@H](C)O[C@H]2OC(C)[C@@H](O)C[C@H]2O)C(O)C[C@H]1O (some centres undefined)	11.5	nt	1.02	0.885	nt	-2.5	nt
CCc1cccc(CC)c1NC(=O)CN(CC(=O)O)CC(=O)O	-109.7	nt	1.05	2.1*	nt	-5.2	-5.0
CN(CCCC(=O)O)c1ccc(N=Nc2ccc([N+](=O)[O-])cc2)cc1	47.3*	nt	0.622	0.527	nt	37.8	23.7
Cc1cc(NC(=O)CSc2ncnc3sccc23)no1	6.2	-3.9	0.978	0.938	1	2.2	nt
Cc1ccc(N(CC(O)CN2C(=O)NC(C)(C)C2=O)S(=O)(=O)c2ccc([N+](=O)[O-])cc2)cc1 (centres undefined)	38.9*	nt	0.919	0.611	nt	8.1	17.7
Cc1nc2c3ccccc3nc(NNC(=O)CCC(=O)N3CCN(c4ccccc4)CC3)n2n1	-128.1	nt	0.919	2.28*	nt	8.1	-42.3
O=c1cc(-c2ccccc2)oc2cc(O)c(O)c(O)c12	-22.3	nt	0.95	1.22	nt	5.0	nt
CCn1c(C)nc2cc(C(=O)NNC(=S)Nc3ccccc3)ccc21	-111.1	-60.2	1.04	2.11*	1.6	-4.1	29.0
Oc1ccc(-c2csc(-c3cccnc3)n2)cc1O	40.9*	nt	0.752	0.591	nt	24.8	5.9
NS(=O)(=O)c1cccc(C(=O)NC2CCSc3ccccc32)c1 (centres undefined)	4.9	nt	1.21	0.951	nt	-21.2	nt
COc1ccc(S(=O)(=O)N2CCC3(CC2)CC(=O)c2ccccc2O3)cc1OC	8.4	nt	0.961	0.916	nt	3.9	nt
O=C(/C=C/c1ccc(O)cc1)c1ccc(NC2=C(N3CCCCC3)C(=O)c3ccccc3C2=O)cc1	35.3*	35.1	0.709	0.647	0.6	29.1	0.0
NC(=O)c1ccc(NC(=O)CSc2nnc(-c3ccc4c(c3)OCO4)o2)cc1	-11.7	nt	0.944	1.12	nt	5.6	nt
CCC(NC(=S)NC1CCCCC1)c1ccc(C(C)C)cc1 (centres undefined)	-310.7	nt	5.67*	4.11*	nt	-467.0	-24.1*
Cc1ccc(S(=O)(=O)Nc2nc3ccccc3nc2NCc2ccco2)cc1	-111.6	4.8	0.957	2.12*	1	4.3	19.1
O=C(O)C1C2CCC(O2)C1C(=O)Nc1cnn(Cc2ccccc2)c1 (centres undefined)	5.9	2.4	1.01	0.941	1	-0.7	nt
Cn1nnnc1N=N/C(=N/Nc1ccccc1)c1ccccc1	45.7*	nt	0.761	0.543	nt	23.9	54.9
CC1CCN(C(=O)CCNC(=O)c2ccccc2Cl)CC1	-5.7	nt	1.03	1.06	nt	-2.8	nt
CC1=NN(Cc2ccccc2)C(=O)/C1=C\c1ccc(N(C)C)cc1	36.6*	39.0	0.77	0.634	0.6	23.0	65.6
Cc1cc2nc(C3CCN(Cc4nnnn4Cc4cccs4)CC3)[nH]c2cc1C	36.6*	nt	1.15	0.634	0.5	-14.7	79.3
